Measurements from ChEMBL document CHEMBL4354819, “Discovery of Novel Small Molecule Dual Inhibitors Targeting Toll-Like Receptors 7 and 8” (J Med Chem, 2019).

Legend:
Assay type in all cases: cell-based
[1] = biological target: T1, Toll-like receptor 7 (Homo sapiens, UniProt Q9NYK1); test: Inhibition of human TLR7 expressed in HEK293 cells assessed as reduction in R848-induced NFkappaB production incubated for 16 hrs by quanti-blue SEAP assay
T1 sequence (Q9NYK1 whole entry): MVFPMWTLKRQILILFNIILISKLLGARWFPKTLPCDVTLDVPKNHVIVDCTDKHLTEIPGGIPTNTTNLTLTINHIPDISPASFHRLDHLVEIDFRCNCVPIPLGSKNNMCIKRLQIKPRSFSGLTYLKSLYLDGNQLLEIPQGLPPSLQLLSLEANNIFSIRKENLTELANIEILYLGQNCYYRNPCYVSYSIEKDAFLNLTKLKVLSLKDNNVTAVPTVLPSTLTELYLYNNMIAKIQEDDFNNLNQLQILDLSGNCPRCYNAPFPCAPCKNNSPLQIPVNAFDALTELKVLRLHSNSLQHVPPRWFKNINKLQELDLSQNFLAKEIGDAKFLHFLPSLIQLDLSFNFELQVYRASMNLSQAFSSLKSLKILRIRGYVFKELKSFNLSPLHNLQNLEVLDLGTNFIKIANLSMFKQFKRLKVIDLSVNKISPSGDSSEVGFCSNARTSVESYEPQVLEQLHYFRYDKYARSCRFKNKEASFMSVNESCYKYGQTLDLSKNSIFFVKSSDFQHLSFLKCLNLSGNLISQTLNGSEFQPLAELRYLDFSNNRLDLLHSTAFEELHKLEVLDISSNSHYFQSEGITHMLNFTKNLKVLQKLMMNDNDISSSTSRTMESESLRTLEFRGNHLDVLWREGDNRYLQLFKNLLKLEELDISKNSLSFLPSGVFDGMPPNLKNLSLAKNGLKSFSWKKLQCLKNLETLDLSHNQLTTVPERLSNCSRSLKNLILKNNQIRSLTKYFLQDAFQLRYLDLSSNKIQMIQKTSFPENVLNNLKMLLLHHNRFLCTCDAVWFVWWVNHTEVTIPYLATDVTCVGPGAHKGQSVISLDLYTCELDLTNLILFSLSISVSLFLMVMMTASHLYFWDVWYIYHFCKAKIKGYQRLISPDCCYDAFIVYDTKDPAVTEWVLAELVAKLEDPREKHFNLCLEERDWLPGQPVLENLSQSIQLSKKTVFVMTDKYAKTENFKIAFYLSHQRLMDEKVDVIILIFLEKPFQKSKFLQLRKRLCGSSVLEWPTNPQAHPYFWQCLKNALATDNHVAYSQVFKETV
Method in brief: (§1)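 HEK 293-Blue cells stably expressing hTLR7 or hTLR8 with an inducible SEAP reporter were incubated 16 h with compound under 1 µg/mL R848 stimulation. SEAP was read at 620 nm. Data were normalized to the R848 control, and IC50 was taken from concentration-response curves. […] Mean ± s.d., n = 3 independent experiments.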

[2] = biological target: T2, Toll-like receptor 8 (Homo sapiens, UniProt Q9NR97); test: Inhibition of human TLR8 expressed in HEK293 cells assessed as reduction in R848-induced NFkappaB production incubated for 16 hrs by quanti-blue SEAP assay; method in brief: as §1
T2 sequence (Q9NR97 whole entry): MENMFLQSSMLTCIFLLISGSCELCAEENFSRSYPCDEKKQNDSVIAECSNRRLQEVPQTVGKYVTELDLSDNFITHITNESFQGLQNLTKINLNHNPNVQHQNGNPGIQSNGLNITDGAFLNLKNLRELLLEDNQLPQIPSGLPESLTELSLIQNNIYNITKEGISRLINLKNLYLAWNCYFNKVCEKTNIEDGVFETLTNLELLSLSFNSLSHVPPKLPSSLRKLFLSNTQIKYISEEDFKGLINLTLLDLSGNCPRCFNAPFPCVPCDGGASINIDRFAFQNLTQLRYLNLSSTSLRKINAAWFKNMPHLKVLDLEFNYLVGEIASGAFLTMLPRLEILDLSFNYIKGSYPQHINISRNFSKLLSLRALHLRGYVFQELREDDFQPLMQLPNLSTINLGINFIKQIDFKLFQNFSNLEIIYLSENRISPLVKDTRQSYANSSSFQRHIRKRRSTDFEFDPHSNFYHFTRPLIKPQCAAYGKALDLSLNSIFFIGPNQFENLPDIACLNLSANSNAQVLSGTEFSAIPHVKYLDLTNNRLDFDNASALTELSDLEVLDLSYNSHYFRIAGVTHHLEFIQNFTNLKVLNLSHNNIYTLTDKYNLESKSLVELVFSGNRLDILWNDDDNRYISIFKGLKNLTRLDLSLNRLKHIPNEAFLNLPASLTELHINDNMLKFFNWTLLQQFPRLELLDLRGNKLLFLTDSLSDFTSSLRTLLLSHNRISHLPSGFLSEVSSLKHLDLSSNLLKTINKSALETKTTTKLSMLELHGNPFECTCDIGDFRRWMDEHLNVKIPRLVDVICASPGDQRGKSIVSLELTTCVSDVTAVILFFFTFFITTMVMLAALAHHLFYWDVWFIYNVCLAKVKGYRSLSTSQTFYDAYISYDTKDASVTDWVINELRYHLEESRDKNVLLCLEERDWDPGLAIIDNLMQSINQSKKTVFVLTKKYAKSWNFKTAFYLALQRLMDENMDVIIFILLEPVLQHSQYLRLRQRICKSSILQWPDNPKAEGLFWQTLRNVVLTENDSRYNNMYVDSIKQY

[3] = biological target: T3, Toll-like receptor 7 (Homo sapiens) (UniProt Q9NYK1); test: Inhibition of human TLR7 expressed in HEK293 cells assessed as reduction in resiquimod-induced NFkappaB production at 1.5 to 5 uM incubated for 16 hrs by quanti-blue SEAP assay
T3 sequence (whole entry): T1 sequence (Q9NYK1 whole entry)
Method in brief: (§2)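 Selectivity panel in stably transfected HEK 293-Blue cells, each overexpressing one human TLR with an inducible SEAP reporter. Agonists: Pam3CSK4 (TLR1/2), Pam2CSK4 (TLR2/6), poly(I:C) (TLR3), LPS (TLR4), R848 (TLR7/8), ODN 2006 (TLR9). Cells were exposed to compound for 16 h. Activity = (raw − untreated)/(ligand + solvent − untreated), with ligand + solvent set as 100%.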

[4] = biological target: T4, Toll-like receptor 8 (Homo sapiens) (UniProt Q9NR97); test: Inhibition of human TLR8 expressed in HEK293 cells assessed as reduction in R848-induced NFkappaB production at 1.5 to 5 uM incubated for 16 hrs by quanti-blue SEAP assay; method in brief: as §2
T4 sequence (whole entry): T2 sequence (Q9NR97 whole entry)

Row | Compound | IC50 [1] [µM] | IC50 [2] [µM] | inhibition [3] [%] | inhibition [4] [%]
1 | O=C(Nc1ccc(Oc2cc(C(F)(F)F)cc(C(F)(F)F)c2)cc1)c1ccccc1F | > 50 | 3 | – | –
2 | O=C(Nc1cccc(Oc2cc(C(F)(F)F)cc(C(F)(F)F)c2)c1)c1c(F)cccc1Cl | – | – | 0 | –
3 | O=C(Nc1ccc(Oc2cccc(C(F)(F)F)c2)cc1)c1c(F)cccc1Cl | 2.65 | 2.41 | – | –
4 | Cc1nnc(-c2ccc(C(=O)Oc3cccc(Cl)c3C#N)cc2)o1 | – | – | – | 0
5 | O=C(Nc1ccc(Oc2cc(C(F)(F)F)cc(C(F)(F)F)c2)cc1)c1ccc(O)cc1F | – | > 50 | 0 | –
6 | Nc1c(Cl)cccc1Oc1ccc(-c2nnco2)cc1 | – | 5.29 | – | –
7 | C#Cc1cccc(F)c1C(=O)Nc1ccc(Oc2cc(C(F)(F)F)cc(C(F)(F)F)c2)cc1 | – | – | 0 | 0
8 | O=C(Nc1ccc(Oc2cc(Cl)cc(C(F)(F)F)c2)cc1)c1c(F)cccc1Cl | – | 2.04 | – | –
9 | O=C(Nc1ccc(Oc2cc(C(F)(F)F)cc(C(F)(F)F)c2)cc1)c1c(F)c(F)c(F)c(F)c1F | – | – | 0 | 0
10 | O=C(Nc1ccc(Oc2cc(C(F)(F)F)cc(C(F)(F)F)c2)cc1)c1sccc1Cl | – | 3.2 | 0 | –
11 | N#Cc1c(Br)cccc1Oc1ccc(-c2nnco2)cc1 | – | 0.88 | – | –
12 | O=C(Nc1ccc(Oc2cc(C(F)(F)F)cc(C(F)(F)F)c2)cc1)c1c(F)cccc1OC(F)(F)F | > 50 | > 50 | – | –
13 | O=C(Nc1ccc(Oc2cc(C(F)(F)F)cc(C(F)(F)F)c2)cc1)c1ccc(I)cc1F | > 50 | > 50 | – | –
14 | O=[N+]([O-])c1c(Cl)cccc1Oc1ccc(-c2nnco2)cc1 | – | 0.77 | – | –
15 | N#Cc1c(Cl)cccc1Oc1ccc(-c2ncco2)cc1 | – | – | – | 0
16 | N#Cc1c(Cl)cccc1COc1ccc(-c2nnco2)cc1 | – | 2.52 | – | –
17 | O=C(Nc1ccc(Oc2cc(I)cc(C(F)(F)F)c2)cc1)c1c(F)cccc1Cl | – | > 5 | – | –

Row | Compound | IC50 [1] [µM] | IC50 [2] [µM] | inhibition [3] [%] | inhibition [4] [%]
18 | O=S(=O)(Nc1ccc(Oc2cc(C(F)(F)F)cc(C(F)(F)F)c2)cc1)c1ccccc1F | – | – | 0 | 0
19 | O=C(Nc1ccc(Oc2cc(C(F)(F)F)cc(C(F)(F)F)c2)cc1)c1c(F)cccc1Br | 1 | 6 | – | –
20 | O=C(Nc1ccc(Oc2cc(C(F)(F)F)cc(C(F)(F)F)c2)cc1)c1ccco1 | – | – | 0 | 0
21 | O=C(Nc1ccc(Oc2cc(C(F)(F)F)cc(C(F)(F)F)c2)cc1)c1c(F)cccc1F | – | – | – | 0
22 | Nc1ccc(C(=O)Nc2ccc(Oc3cc(C(F)(F)F)cc(C(F)(F)F)c3)cc2)c(F)c1 | > 50 | > 50 | – | –
23 | O=C(Nc1ccc(Oc2cc(Br)cc(C(F)(F)F)c2)cc1)c1c(F)cccc1Cl | – | 2.32 | – | –
24 | O=S(=O)(Nc1ccc(Oc2cc(C(F)(F)F)cc(C(F)(F)F)c2)cc1)c1c(F)cccc1Cl | – | – | 0 | 0
25 | O=C(Nc1ccc(Oc2cc(F)cc(C(F)(F)F)c2)cc1)c1c(F)cccc1Cl | – | 1.59 | – | –
26 | O=C(Nc1ccc(Oc2cc(C(F)(F)F)cc(C(F)(F)F)c2)cc1O)c1c(F)cccc1I | 4.73 | 2.63 | – | –
27 | Fc1cccc(I)c1-c1nc2cc(Oc3cc(C(F)(F)F)cc(C(F)(F)F)c3)ccc2[nH]1 | – | – | 0 | 0
28 | c1ccc(Oc2ccc(-c3nnco3)cc2)cc1 | – | 7.26 | – | –
29 | O=C(Nc1ccc(Oc2cc(O)cc(C(F)(F)F)c2)cc1)c1c(F)cccc1Cl | – | – | 0 | 0
30 | Fc1cccc(Cl)c1CNc1ccc(Oc2cc(C(F)(F)F)cc(C(F)(F)F)c2)cc1 | > 50 | > 50 | – | –
31 | O=C(Nc1ccc(Oc2cc(C(F)(F)F)cc(C(F)(F)F)c2)cc1O)c1c(F)cccc1Cl | – | 4.02 | 0 | –
32 | O=C(Nc1ccc(Oc2cc(C(F)(F)F)cc(C(F)(F)F)c2)cc1)C1CCCCC1 | – | – | 0 | 0
33 | O=C(Nc1ccc(Oc2cc(C(F)(F)F)cc(C(F)(F)F)c2)cc1)c1ncccc1F | > 50 | – | – | 0
